Source: PubChem BioAssay (several laboratories)
XBP1 UPR activ = adaptive UPR (XBP1) activation; 330,000 tested, 0.33% active; CHO-XBP1 luciferase reporter, IRE1-XBP1 UPR activation, luminescence; percent of tunicamycin response, DMSO as zero; activation, % at 20 µM;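 active = versus positive control, 20 µM dose yields 30% or more activation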;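 note: 100% = tunicamycin at 10 µg/mL and 0% = DMSO only wells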
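Material – CHO cell line with stable XBP1 luciferase reporter · Buffer or medium – F12 plus 10% FBS · Compound – single point, 20 µM final compound, 1% DMSO · Schedule – 16-18 h cell attachment at 37 °C, then 6 h compound exposure · Signal – Steady-Glo luminescence read · Benchmarks – high control tunicamycin 10 µg/mL final, low control DMSO vehicle only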
Tb MetRS inh = Trypanosoma brucei MetRS inhibition. purified T. brucei MetRS, ATP depletion, Kinase-Glo luminescence. inhibition, % at 11.9 µM. 360,000 tested, 0.4% active. AID 624268;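 active = inhibition above a per-plate cutoff of the control wells' mean inhibition plus 3 SD, cut at about 5.5% in these data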;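 note: 0% = DMSO wells median and 100% = median of wells with control inhibitor compound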
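Material – parasite MetRS enzyme · Medium – HEPES-MgCl2-KCl buffer plus DTT, spermine, BSA, pyrophosphatase · Reagent – ATP, methionine and E. coli bulk tRNA substrates · Times – 15 min enzyme-compound preincubation, 2 h reaction, 10 min detection, 25 °C · Measured by – luminescence of leftover ATP · Evaluation – percent inhibition relative to median high and low control wells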
V-ATPase pH = regulators of yeast V-ATPase proton transport; AID 504577; 350,000 tested, 0.37% active; S. cerevisiae, pHLuorin cytosolic pH fluorescence; response, % at 10 µM; in the data active = response mostly above about 7.3%, no sharp cut-off; inactive = mostly below about 5.4%; note: actives read high
CHOP inhibitor = CHOP inhibition in unfolded protein response. CHO-K1 CHOP-promoter luciferase, tunicamycin-induced, 15-18 h. inhibition, % at 10 µM. 220,000 tested, 3.8% active;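 active = compounds that reduced the stress-induced luciferase reporter signal by more than about 70% of percent inhibition, limit read from the data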;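 note: 0% = tunicamycin plus vehicle and 100% = wells without tunicamycin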
CHOP UPR activ = apoptotic UPR (CHOP) activation; CHO-CHOP luciferase reporter, luminescence; percent of tunicamycin response over DMSO baseline; activation, % at 10 µM; 330,000 tested, 0.34% active; AID 449763;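 active = at 10 µM dose, activation of 40% or more, normalized to positive control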;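 note: 100% = tunicamycin at 10 µg/mL and 0% = DMSO alone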
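Test system: CHO-CHOP cells, stable luciferase reporter of PERK-eIF2a-CHOP signalling | Quantity: 500 CHO-CHOP cells per well | Buffer or medium: F12 plus 10% serum | Compound dosing: 10 µM single point, 0.5% DMSO | Schedule: 6 h compound treatment, 37 °C | Signal: Luciferase luminescence | Control set: Tunicamycin high control, DMSO low control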
CHOP inh conf = confirmation of CHOP induction inhibitors | shares compounds with CHOP inhibitor | CHO-CHOP promoter luciferase reporter, tunicamycin-induced, luminescence | inhibition, % at 10 µM | 2,100 tested, 45% active | AID 504437;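 active = mean of three repeat readings of reporter signal inhibition above a set limit, cut at about 70% in these data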;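 note: 0% = tunicamycin plus vehicle and 100% = wells lacking tunicamycin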
Starred values were filed as active, the others as inactive. The full list was thinned out, with hits kept by preference.

How did O=c1n(-c2ccccc2)c(=O)n2n1CC(O)C2 do in these assays?
XBP1 UPR activ: -1.5; Tb MetRS inh: 0.0; V-ATPase pH: 2.2; CHOP inhibitor: -10.5; CHOP UPR activ: -0.6

Results for O=C(O)c1nn(CCOc2c(Cl)cccc2Cl)c(=O)c2ccccc12 ?
XBP1 UPR activ: 7.1; Tb MetRS inh: -0.6; V-ATPase pH: -1.2; CHOP UPR activ: 2.1

What do the screens show for `Cc1ccc2nc3c(cc2c1)CN(Cc1ccco1)C(=NCC1CCCO1)S3` (stereo not drawn)?
XBP1 UPR activ: -1.4; Tb MetRS inh: 0.2; V-ATPase pH: 1.0; CHOP inhibitor: -56.0; CHOP UPR activ: 0.1

What do the screens show for `Cc1ccc(NNC(=S)Nc2ccc(C(C)C)cc2)c(C)c1`?
XBP1 UPR activ: -1.9; Tb MetRS inh: -1.1; V-ATPase pH: -1.8; CHOP inhibitor: 105.5*; CHOP UPR activ: -0.1; CHOP inh conf: 16.1

How did COc1ccc2nc(-c3ccccc3)[nH]c(=O)c2c1 do in these assays?
Tb MetRS inh: -0.4; V-ATPase pH: -0.4

How did CC/C(=N/Nc1cccc(C)c1)c1cnnc(SC)n1 do in these assays?
XBP1 UPR activ: 3.4; Tb MetRS inh: -1.3; V-ATPase pH: 3.7; CHOP inhibitor: 96.9*; CHOP UPR activ: 0.8; CHOP inh conf: -70.6

What do the screens show for `CCOc1cc(/C=N\NC(=O)Cc2ccccc2)ccc1OCC(=O)Nc1ccc(C)c(C)c1`?
XBP1 UPR activ: 26.4; Tb MetRS inh: -0.6; V-ATPase pH: 0.3; CHOP inhibitor: 96.7*; CHOP UPR activ: 31.6; CHOP inh conf: 126.8*

How did FC(F)(F)c1cc(-c2ccco2)nc(NCc2ccco2)n1 do in these assays?
XBP1 UPR activ: 0.8; Tb MetRS inh: -0.7; V-ATPase pH: 1.2; CHOP inhibitor: 54.2; CHOP UPR activ: 5.1

Results for COC(=O)[C@H](CC(C)C)NC(=O)CC[C@H]1O[C@@H](n2cc(C)c(=O)[nH]c2=O)C[C@@H]1O ?
Tb MetRS inh: -0.1

Results for Cc1cccc(N/N=C(\C=N\N)C(=O)c2ccc(Br)cc2)c1 ?
XBP1 UPR activ: -3.0; CHOP inhibitor: 103.4*; CHOP UPR activ: -0.5; CHOP inh conf: 35.1

How did N#CCc1c(C#N)c(N)nc(N2CCCC(CO)C2)c1C#N (stereo not drawn) do in these assays?
XBP1 UPR activ: 1.9; Tb MetRS inh: 0.2; V-ATPase pH: -1.4; CHOP inhibitor: 9.0; CHOP UPR activ: -0.4

Results for Clc1ccc(-c2n[nH]c3c2CCC3)cc1Cl ?
XBP1 UPR activ: 0.6; Tb MetRS inh: -1.6; V-ATPase pH: 0.4; CHOP inhibitor: 98.2*; CHOP UPR activ: 2.9; CHOP inh conf: 63.2

What do the screens show for `Cc1cc(C(=O)CSc2nc3ccc(Cl)cc3[nH]2)c(C)n1Cc1ccco1`?
XBP1 UPR activ: -0.5; Tb MetRS inh: 0.5; V-ATPase pH: -1.9; CHOP UPR activ: 0.8

Results for Cc1nc2ccc(NC(=O)c3cc([N+](=O)[O-])cc([N+](=O)[O-])c3Cl)cc2s1 ?
Tb MetRS inh: 0.2; V-ATPase pH: 1.2; CHOP inhibitor: 107.2*; CHOP inh conf: 5.6

How did C/C(=N\NC(=O)CNc1cccc(C(F)(F)F)c1)c1cccc(Br)c1 do in these assays?
XBP1 UPR activ: -0.9; Tb MetRS inh: 1.0; V-ATPase pH: 5.9; CHOP inhibitor: 68.1; CHOP UPR activ: 1.1

Results for O=S(=O)(Nc1ccc(Cc2ccncc2)cc1)c1ccc(Cl)c(Cl)c1 ?
XBP1 UPR activ: 0.3; Tb MetRS inh: -1.6; V-ATPase pH: 0.7; CHOP inhibitor: 102.6*; CHOP UPR activ: -1.7; CHOP inh conf: 53.9

Results for CCCn1ccc(O)c(Cc2ccc(Cl)cc2)c1=O ?
XBP1 UPR activ: -2.1; Tb MetRS inh: 0.9; V-ATPase pH: 0.8; CHOP inhibitor: 6.9; CHOP UPR activ: 2.1

Results for COCCCn1c(C)cc(C(=O)COC(=O)C23CC4CC(CC(O)(C4)C2)C3)c1C ?
XBP1 UPR activ: 0.7; Tb MetRS inh: 0.0; V-ATPase pH: -0.5; CHOP UPR activ: 6.1

What do the screens show for `CC(c1ccccc1F)n1cc(C(=O)NCCCc2nc3ccccc3[nH]2)nn1` (stereo not drawn)?
XBP1 UPR activ: -4.1; Tb MetRS inh: -0.3; V-ATPase pH: 0.0; CHOP inhibitor: 96.6*; CHOP UPR activ: 0.3; CHOP inh conf: 19.9

Results for Cc1ccc(S(=O)(=O)N(C)C[C@@H]2OCc3cnnn3CCCC(=O)N([C@H](C)CO)C[C@@H]2C)cc1 ?
Tb MetRS inh: -1.2; V-ATPase pH: 2.5

How did Cc1ccc(-c2onc3ccc(C=O)cc23)cc1 do in these assays?
XBP1 UPR activ: -5.8; Tb MetRS inh: -0.9; V-ATPase pH: -2.7; CHOP inhibitor: -11.8; CHOP UPR activ: -4.8

What do the screens show for `COc1ccc(S(=O)(=O)N2CCC(O)(c3ccc(Cl)cc3)CC2)cc1`?
XBP1 UPR activ: -1.1; Tb MetRS inh: -0.1; V-ATPase pH: -0.7; CHOP inhibitor: 37.5; CHOP UPR activ: -1.6

What do the screens show for `CCOC(=O)C1(Cc2ccccc2C(F)(F)F)CCN(CC2CC2)CC1`?
XBP1 UPR activ: 2.0; Tb MetRS inh: 0.3; V-ATPase pH: 3.1; CHOP inhibitor: 13.3; CHOP UPR activ: -0.8

How did Cc1cc(C(=O)NNC(=O)c2ccc(Cl)c(S(N)(=O)=O)c2)c(C)o1 do in these assays?
XBP1 UPR activ: -0.7; Tb MetRS inh: -0.2; V-ATPase pH: 0.8; CHOP UPR activ: -1.0

Results for O=C(CCc1c[nH]c2ccccc12)N[C@@H](Cc1c[nH]c2ccc(O)cc12)C(=O)O ?
XBP1 UPR activ: -0.1; Tb MetRS inh: -0.4; V-ATPase pH: -0.4; CHOP UPR activ: -1.8

Results for O=S(=O)(Nc1c(S(=O)(=O)c2ccccc2)c2nc3ccccc3nc2n1C1CCCCC1)c1ccccc1 ?
Tb MetRS inh: 1.4; V-ATPase pH: -6.9; CHOP inhibitor: 105.7*; CHOP inh conf: 23.2

What do the screens show for `CC(C)c1ccc(CC(C)C2C3=C(CCCC3=O)OC3=C2C(=O)CCC3)cc1` (stereo not drawn)?
XBP1 UPR activ: -5.3; Tb MetRS inh: -0.8; V-ATPase pH: 0.9; CHOP inhibitor: 103.9*; CHOP UPR activ: -1.1; CHOP inh conf: 58.1

Results for CCCc1cc(=O)[nH]c(Nc2ccc(N3CCCCC3)cc2)n1 ?
XBP1 UPR activ: -1.1; Tb MetRS inh: 0.1; V-ATPase pH: -1.6; CHOP inhibitor: 106.6*; CHOP UPR activ: -2.6; CHOP inh conf: 94.1*
